Activity calls are given as the source filed them. No cut-off for these calls is given here.
How the values were obtained:
[1] = molecular target: T1, Neuropeptide Y receptor type 5 (Homo sapiens, UniProt Q15761); assay: Binding affinity to human neuropeptide Y5 receptor
T1 sequence (Q15761 whole entry): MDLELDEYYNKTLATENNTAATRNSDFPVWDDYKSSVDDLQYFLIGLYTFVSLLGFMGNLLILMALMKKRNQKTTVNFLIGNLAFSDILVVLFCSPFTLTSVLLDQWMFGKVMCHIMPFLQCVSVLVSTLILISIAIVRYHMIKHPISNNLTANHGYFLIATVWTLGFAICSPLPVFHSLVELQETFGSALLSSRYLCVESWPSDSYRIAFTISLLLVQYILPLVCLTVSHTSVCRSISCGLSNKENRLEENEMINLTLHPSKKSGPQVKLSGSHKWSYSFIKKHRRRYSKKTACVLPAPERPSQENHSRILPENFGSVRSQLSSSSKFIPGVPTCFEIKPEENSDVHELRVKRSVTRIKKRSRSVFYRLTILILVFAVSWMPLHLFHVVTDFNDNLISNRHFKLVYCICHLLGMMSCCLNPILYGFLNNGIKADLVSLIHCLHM

[2] = tested on: Rattus norvegicus; assay: Suppression of Y5 agonist bovine pancreatic peptide-induced food intake in po dosed Sprague-Dawley rat assessed as minimum effective dose treated 1 hr before peptide administration measured after 2 hrs; assay type: functional
How it was run: (§1)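 bPP (5 µg) given ICV to SD rats in 10 µL of 10 mM PBS containing 0.05% BSA. Compound suspended in 0.5% methylcellulose in distilled water and given orally (5 mL/kg) 1 h before bPP. Cumulative food intake recorded over 0–2 h; n = 7 or more. MED is the lowest dose with a statistically significant reduction versus vehicle (P < 0.05 or P < 0.01).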

[3] = Oral bioavailability in Sprague-Dawley rat at 10 mg/kg; assay type: ADME, organism-based; conditions: in vivo
How it was run: (§2)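 Sprague-Dawley rats (n = 2) given 3 mpk iv and 10 mpk po. Plasma sampled at 5 min, 1 h and 4 h after iv dosing and at 0.5 h, 1 h and 2 h after po dosing. F, CL_tot, AUC and other PK parameters calculated by the trapezoidal method.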

[4] = Ratio of drug level in brain to plasma in Sprague-Dawley rat at 3 mg/kg, iv after 10 mins; assay type: ADME, organism-based; parameters: dose 3 mg/kg, route intravenous
How it was run: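 Rats (n = 2) dosed iv at 3 mpk. Brain and plasma concentrations taken 10 min after dosing, and brain penetration expressed as the brain/plasma ratio.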

[5] = Lipophilicity, calculated log D at pH 7.4
[6] = Total clearance in Sprague-Dawley rat at 10 mg/kg, po and 3 mg/kg, iv; assay type: ADME, organism-based; conditions: in vivo; how it was run: as §2
[7] = AUC in Sprague-Dawley rat at 10 mg/kg, po and 3 mg/kg, iv; assay type: ADME, organism-based; conditions: plasma; how it was run: as §2
[8] = tested on: Brain; assay: Drug level in Sprague-Dawley rat brain at 10 mg/kg, po after 2 hrs; assay type: ADME, organism-based; parameters: dose 10 mg/kg, route oral; conditions: in vivo
How it was run: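 SD rats dosed orally at 10 mg/kg. Brain concentration measured 2 h after dosing and expressed as nmol/g.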

[9] = tested on: Mus musculus; assay: Reduction in body weight in diet-induced obese C57BL/6J mouse at 30 mg/kg, po after 13 days; assay type: functional, organism-based; parameters: dose 30 mg/kg
[10] = tested on: Rattus norvegicus; assay: Suppression of Y5 agonist bovine pancreatic peptide-induced food intake in Sprague-Dawley rat at 1 mg/kg, po treated 1 hr before peptide administration measured after 2 hrs; assay type: functional; how it was run: as §1
[11] = tested on: Rattus norvegicus; assay: Suppression of Y5 agonist bovine pancreatic peptide-induced food intake in Sprague-Dawley rat at 3 mg/kg, po treated 1 hr before peptide administration measured after 2 hrs; assay type: functional; how it was run: as §1
[12] = tested on: Rattus norvegicus; assay: Suppression of Y5 agonist bovine pancreatic peptide-induced food intake in Sprague-Dawley rat at 10 mg/kg, po treated 1 hr before peptide administration measured after 2 hrs; assay type: functional; how it was run: as §1
[13] = tested on: Mus musculus; assay: Reduction in cumulative food intake in diet-induced obese C57BL/6J mouse at 30 mg/kg, po after 13 days relative to control; assay type: functional; parameters: scale not given: the % may be the effect or the level left
[14] = species: Mus musculus; assay: Reduction in body weight in Y5 receptor knock-out diet-induced obese C57BL/6J mouse; assay type: functional, organism-based
[15] = Cmax in Sprague-Dawley rat at 10 mg/kg, po and 3 mg/kg, iv; assay type: ADME, organism-based; conditions: in vivo; how it was run: as §2
[16] = Tmax in Sprague-Dawley rat at 10 mg/kg, po and 3 mg/kg, iv; assay type: ADME, organism-based; conditions: in vivo; how it was run: as §2
[17] = tested on: Mus musculus; assay: Reduction in body weight in diet-induced obese C57BL/6J mouse at 100 mg/kg, po; assay type: functional, organism-based; parameters: dose 100 mg/kg

SMILES	IC50 [1]	MED [2]	other results
CCS(=O)(=O)N1CC2(CCN(C(=O)Nc3cn(-c4ccccc4OC)cn3)CC2)c2ccccc21	4.9 nM	> 30 mg/kg	
CS(=O)(=O)N1CC2(CCN(C(=O)Nc3ccc4ccccc4n3)CC2)c2ccccc21	6.1 nM		
CS(=O)(=O)N1CC2(CCN(C(=O)Nc3ccc(-c4ccco4)cc3)CC2)c2ccccc21	4.2 nM		
Cn1ccnc1-c1ccc(NC(=O)N2CCC3(CC2)CN(S(C)(=O)=O)c2ccccc23)cc1	9 nM		
CS(=O)(=O)N1CC2(CCN(C(=O)Nc3ccc4ncccc4c3)CC2)c2ccccc21	2.5 nM	> 30 mg/kg	bioavailability [3]: 24%; Kp at 10 min [4]: 0.03; logD [5]: 2.74
CS(=O)(=O)N1CC2(CCN(C(=O)Nc3ccc(-c4cscn4)cc3)CC2)c2ccccc21	2.8 nM		
CS(=O)(=O)N1CC2(CCN(C(=O)Nc3cn(-c4ccccc4)cn3)CC2)c2ccccc21	2.4 nM	> 30 mg/kg	bioavailability [3]: 27%; clearance [6]: 3.9 mL/min/kg; AUC [7]: 25.3 µM·h; Kp at 10 min [4]: 0.1; logD [5]: 2.15
CCS(=O)(=O)N1CC2(CCN(C(=O)Nc3cn(-c4ccccc4)cn3)CC2)c2ccccc21	3.4 nM	3 mg/kg	bioavailability [3]: 37%; clearance [6]: 2.5 mL/min/kg; AUC [7]: 58.9 µM·h; Kp at 10 min [4]: 0.22; Activity [2]: Dose-dependent effect; Drug uptake [8]: 0.64 nmol/g; Activity [9]: Active; inhibition in vivo at 1 mg/kg [10]: 34%; inhibition in vivo at 3 mg/kg [11]: 45%; inhibition in vivo at 10 mg/kg [12]: 57%; Activity [13]: 8.8%; Activity [14]: inactive
CS(=O)(=O)N1CC2(CCN(C(=O)Nc3ccc(C(=O)c4ccccc4)cc3)CC2)c2ccccc21	0.68 nM		
CS(=O)(=O)N1CC2(CCN(C(=O)Nc3ccc(Oc4ccccc4)cc3)CC2)c2ccccc21	2.6 nM		
CS(=O)(=O)N1CC2(CCN(C(=O)Nc3ccc(-n4nccn4)cc3)CC2)c2ccccc21	41 nM		
CS(=O)(=O)N1CC2(CCN(C(=O)Nc3cnc4ccccc4c3)CC2)c2ccccc21	5.4 nM		
CS(=O)(=O)N1CC2(CCN(C(=O)Nc3nnc(-c4ccccc4)s3)CC2)c2ccccc21	3.4 nM		
CCS(=O)(=O)N1CC2(CCN(C(=O)Nc3cn(-c4ccc(OC)cc4)cn3)CC2)c2ccccc21	3.2 nM		
CS(=O)(=O)N1CC2(CCN(C(=O)Nc3cn(-c4ccccc4F)cn3)CC2)c2ccccc21	3.9 nM	> 30 mg/kg	
CCS(=O)(=O)N1CC2(CCN(C(=O)Nc3cn(-c4cccc(F)c4)cn3)CC2)c2ccccc21	3 nM	30 mg/kg	bioavailability [3]: 23%; Kp at 10 min [4]: 0.18
CS(=O)(=O)N1CC2(CCN(C(=O)Nc3cc(-c4ccccc4)n[nH]3)CC2)c2ccccc21	1.4 nM	> 30 mg/kg	bioavailability [3]: 13%; Kp at 10 min [4]: 0.02; logD [5]: 3.08

SMILES	IC50 [1]	MED [2]	other results
CS(=O)(=O)N1CC2(CCN(C(=O)Nc3ccc(-c4nccs4)cc3)CC2)c2ccccc21	2.4 nM		
CS(=O)(=O)N1CC2(CCN(C(=O)Nc3ccc(Cl)cn3)CC2)c2ccccc21	7.1 nM		
CS(=O)(=O)N1CC2(CCN(C(=O)Nc3ccc(-c4ccncc4)cc3)CC2)c2ccccc21		10 mg/kg	clearance [6]: 17.8 mL/min/kg; Cmax [15]: 5.5 µM; Tmax [16]: 1 h; AUC [7]: 10.8 µM·h; Activity [17]: inactive
CS(=O)(=O)N1CC2(CCN(C(=O)Nc3ccc(-c4cccnc4)cc3)CC2)c2ccccc21		100 mg/kg	clearance [6]: 13.3 mL/min/kg; Cmax [15]: 4.7 µM; Tmax [16]: 1 h; AUC [7]: 12.7 µM·h
CS(=O)(=O)N1CC2(CCN(C(=O)Nc3ccc(-n4cccn4)cc3)CC2)c2ccccc21	3.2 nM		
CS(=O)(=O)N1CC2(CCN(C(=O)Nc3cc(-c4ccccc4)no3)CC2)c2ccccc21	1.3 nM	> 30 mg/kg	bioavailability [3]: 23%; Kp at 10 min [4]: 0.22; logD [5]: 2.53
CCS(=O)(=O)N1CC2(CCN(C(=O)Nc3cn(-c4cccc(OC)c4)cn3)CC2)c2ccccc21	2 nM	10 mg/kg	bioavailability [3]: 50.1%; Kp at 10 min [4]: 0.11
CS(=O)(=O)N1CC2(CCN(C(=O)Nc3nc4cc(Cl)ccc4o3)CC2)c2ccccc21	5 nM		
CS(=O)(=O)N1CC2(CCN(C(=O)Nc3ccc(Cl)nc3)CC2)c2ccccc21	11 nM		
CC(=O)c1ccc(NC(=O)N2CCC3(CC2)CN(S(C)(=O)=O)c2ccccc23)cc1	2.7 nM		
COc1cccc2sc(NC(=O)N3CCC4(CC3)CN(S(C)(=O)=O)c3ccccc34)nc12	8.9 nM		
CS(=O)(=O)N1CC2(CCN(C(=O)Nc3cccnc3)CC2)c2ccccc21	> 1000 nM		
CS(=O)(=O)N1CC2(CCN(C(=O)Nc3ccc(-c4ccccn4)cc3)CC2)c2ccccc21		> 100 mg/kg	clearance [6]: 24.4 mL/min/kg; Cmax [15]: 0.6 µM; Tmax [16]: 0.25 h; AUC [7]: 1.8 µM·h; Kp at 10 min [4]: 0.22
CCS(=O)(=O)N1CC2(CCN(C(=O)Nc3cn(-c4ccc(F)cc4)cn3)CC2)c2ccccc21	4.1 nM	> 30 mg/kg	
CS(=O)(=O)N1CC2(CCN(C(=O)Nc3cn(-c4cccc(F)c4)cn3)CC2)c2ccccc21	1.8 nM	> 30 mg/kg	
CS(=O)(=O)N1CC2(CCN(C(=O)Nc3ncc(-c4ccccc4)s3)CC2)c2ccccc21	2.2 nM		
CCS(=O)(=O)N1CC2(CCN(C(=O)Nc3cn(-c4ccccc4F)cn3)CC2)c2ccccc21	3.3 nM	3 mg/kg	bioavailability [3]: 23%; Kp at 10 min [4]: 0.25

Reference: ChEMBL document CHEMBL1154087, “Novel orally active NPY Y5 receptor antagonists: Synthesis and structure-activity relationship of spiroindoline class compounds” (Bioorg Med Chem, 2009)
